From PubChem BioAssay
Inconclusive results are not listed.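 How the source made its calls, unless noted: active means viability at or below 27.92% in each of two runs, the all-compound median minus 4 SD; inconclusive means no clear call, values can overlap the other calls; inactive means the rest.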

Tests used:
[1] = OD615 S. cerevisiae growth inhibition, permissive medium, pilot counter-assay, permissive growth control for S. cerevisiae lifespan shortening project (AID 705;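 active means growth inhibition above 25% in both replicates, a cutoff set 3 SD above the mean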); details: OD615, 24 h, at 10 µM, hits give high values
Outline: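 System: S. cerevisiae with engineered DeaD lifespan system / Measured by: absorbance (optical density) at 615 nm / Read-out: reduction in yeast growth (OD615) / Times: 4 h cell pre-growth, 24 h exposure at 30 °C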

[2] = Restrictive medium S. cerevisiae growth inhibition, OD615, pilot screen of yeast lifespan reduction project, restrictive growth control (AID 706;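 active means growth inhibition above a set limit, 3 SD over mean compound inhibition, in both replicates, cut at about 43% in these data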;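 further: modified DeaD lifespan yeast strain shifted to restrictive glucose medium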); details: OD615, 48 h, at 10 µM, hits give high values
Outline: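 System: Engineered S. cerevisiae DeaD strain | Buffer or medium: Glucose-based CSMM-D restrictive medium | Schedule: 4 h pre-incubation, 48 h exposure at 30 °C | Technique: Optical density at 615 nm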

[3] = viability gain of MRP-1-high H69AR cells under doxorubicin, pilot screen, MRP-1 activator project, CellTiter-Glo, duplicate (AID 807;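 active means viability increase at or above a cutoff of the median across tested compounds plus 3 SD, cut at about 8.5% in these data, passing the limit was not always enough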;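 further: compound pretreatment 18-22 h then 72 h combined with doxorubicin; 0% = doxorubicin alone and 100% = vehicle without doxorubicin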); details: H69AR viability with doxorubicin, CellTiter-Glo luminescence; at 10 µM; hits give high values
[4] = growth suppression of beta-catenin knockout HCT116, pilot screen, human colon tumor cells (AID 823;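 active means cell viability at or below a set limit in both duplicate runs, the limit being the all-compound median minus 4 SD, cut at about 23% in these data, passing the limit was not always enough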;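 further: 0% = wells killed by 20 µM Hyamine and 100% = untreated DMSO cell wells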); details: CellTiter-Glo, 60 h, at 10 µM, hits give low values
[5] = growth suppression of PTEN-deleted HCT116, pilot screen, cell-based, HCT116 clonal line, CellTiter-Glo (AID 824); details: 60 h, at 10 µM, hits give low values;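 further: 0% = 20 µM Hyamine control and 100% = vehicle cell control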
[6] = inhibitors of the yeast RAM network, pilot screen, dse1pr::URA3 reporter, 5-FOA selection (AID 869;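 active means inhibition over a set limit, the all-compound mean plus 3 SD, in both replicate runs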;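 further: 0% = DMSO wells with no growth and 100% = 10 µM 1-NA-PP1 with full growth; RAM network block rescues cells from 5-FOA so hits raise OD615 growth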); details: S. cerevisiae dse1pr::URA3 5-FOA growth, OD615, 2 d; at 10 µM; hits give high values; strain carries analog-sensitive mutant Cbk1 kinase
[7] = RAM signaling pathway blockade in yeast – S. cerevisiae, Pdr1DBD-CYC8 efflux-inhibited sensitized strain, primary screen (AID 1298;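 active means RAM network inhibition above 8.4% in each of two replicates, 3 SD over the compound average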;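 further: 0% = DMSO untreated cells without growth and 100% = 10 µM 1-NA-PP1 full growth; higher means more yeast growth rescued from 5-FOA killing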); details: S. cerevisiae cbk1-as DSE1-URA3 strain, 5-FOA growth OD615, 2 d; at 50 µM; hits give high values

Cc1c(N2C(=O)CSC23C(=O)Nc2ccccc23)c(=O)n(-c2ccccc2)n1C (configuration not stated)
inactive: growth inhibition [1] -10.1% | growth inhibition [2] -11.7% | viability increase [3] -3.38% | viability [4] 90.4% | viability [5] 91.8% | inhibition [6] 3.84% | RAM network inhibition [7] 3.91%

C=CCn1c(-c2ccc(N)cc2)nc2ccccc21
inactive: growth inhibition [1] -6.82% | growth inhibition [2] 3.25% | viability increase [3] -3.72% | viability [4] 93.3% | viability [5] 80.1% | inhibition [6] 1.5% | RAM network inhibition [7] 1.23%

COc1ccc(-n2ncc3c(N4CCN(c5cc(C)ccc5C)CC4)ncnc32)cc1
inactive: growth inhibition [1] -8.7% | growth inhibition [2] 4.27% | viability increase [3] -4.46% | viability [4] 61.3% | viability [5] 68% | inhibition [6] 2.01% | RAM network inhibition [7] 3.49%

CCS(=O)(=O)n1nc(-c2ccccc2)cc1N
inactive: growth inhibition [1] -3.12% | growth inhibition [2] -16.4% | viability increase [3] -1.52% | viability [4] 98.7% | viability [5] 96.7% | inhibition [6] 0.555% | RAM network inhibition [7] 1.53%

O=C(CN1CCCCC1)Nc1nnc(-c2ccccc2)s1
inactive: growth inhibition [1] -11.4% | growth inhibition [2] -5.87% | viability increase [3] 1.16% | viability [4] 95.2% | viability [5] 98.5% | inhibition [6] 0.38% | RAM network inhibition [7] 0.64%

Cc1cc(C(=O)N2CCN(Cc3ccc4c(c3)OCO4)CC2)on1
inactive: growth inhibition [1] -6.71% | growth inhibition [2] -10.4% | viability increase [3] 0.9% | viability [4] 97.2% | viability [5] 105% | inhibition [6] 1.79% | RAM network inhibition [7] 2.8%

CCOC(=O)C1=C(C)N=c2s/c(=C\C(=O)OC)c(=O)n2C1c1ccc(OC)cc1 (configuration not stated)
inactive: growth inhibition [1] -2.88% | growth inhibition [2] 11.6% | viability increase [3] -2.64% | viability [4] 100% | viability [5] 101% | inhibition [6] 1.73% | RAM network inhibition [7] 4.95%

CCSc1nnc(NC(=O)c2ccccc2)s1
inactive: growth inhibition [1] -19.1% | growth inhibition [2] 0.02% | viability increase [3] 1.94% | viability [4] 95.2% | viability [5] 98.7% | inhibition [6] 1.25% | RAM network inhibition [7] 4.7%

CN(c1ccc(C(=O)O)cc1)S(=O)(=O)c1ccccc1
inactive: growth inhibition [1] 0.21% | growth inhibition [2] 5.12% | viability increase [3] -1.24% | viability [4] 99.5% | viability [5] 92.5% | inhibition [6] 1.14% | RAM network inhibition [7] 1.5%

Cc1ccccc1NC(=O)CN1C(=O)COc2ccc(Cl)cc21
inactive: growth inhibition [1] -14.1% | growth inhibition [2] -18% | viability increase [3] 1.63% | viability [4] 95% | viability [5] 87.9% | inhibition [6] 0.995% | RAM network inhibition [7] 4.92%

COc1cccc(N(CC(=O)Nc2cccc(C(C)=O)c2)S(C)(=O)=O)c1
inactive: growth inhibition [1] -9.21% | growth inhibition [2] -2.52% | viability increase [3] -0.61% | viability [4] 101% | viability [5] 93.7% | inhibition [6] 1.08% | RAM network inhibition [7] 5.87%

Cc1ccc(S(=O)(=O)NCC(=O)N2CCC(C)CC2)cc1
inactive: growth inhibition [1] -17.5% | growth inhibition [2] -28.3% | viability increase [3] 0.72% | viability [4] 104% | viability [5] 107% | inhibition [6] 0.475% | RAM network inhibition [7] 4.08%

Cc1nnc(NC(=O)CSc2nc3c(c(=O)n2CCc2ccccc2)SC(C)C3)s1 (configuration not stated)
inactive: growth inhibition [1] -9.82% | growth inhibition [2] -15.6% | viability increase [3] 0.33% | viability [4] 101% | viability [5] 103% | inhibition [6] 3.13% | RAM network inhibition [7] 6.06%

O=C(O)CSC1c2ccccc2C(=O)N1Cc1ccccc1 (configuration not stated)
inactive: growth inhibition [1] -13.6% | growth inhibition [2] -2.05% | viability increase [3] 2.07% | viability [4] 94.4% | viability [5] 93.7% | inhibition [6] 0.06% | RAM network inhibition [7] 0.3%

CC12C(=O)N(c3cccc4cccnc34)C(=O)C1C1C=CC2C1 (configuration not stated)
inactive: growth inhibition [1] -7.71% | growth inhibition [2] 2.71% | viability increase [3] -1.54% | viability [4] 103% | viability [5] 102% | inhibition [6] 0.395% | RAM network inhibition [7] 1.05%

COCCN1C(=O)C(CC(=O)Nc2ccc(C(=O)O)cc2)SC1=Nc1ccccc1 (configuration not stated)
inactive: growth inhibition [1] -12.5% | growth inhibition [2] -19.2% | viability increase [3] -2.07% | viability [4] 96.4% | viability [5] 97.6% | inhibition [6] 2.39% | RAM network inhibition [7] 2.48%

Cc1nc2sc(C(c3cccs3)N3CCN(C(=O)c4ccco4)CC3)c(O)n2n1 (configuration not stated)
inactive: growth inhibition [1] -1.15% | growth inhibition [2] -6.47% | viability increase [3] -3.62% | viability [4] 102% | viability [5] 100% | inhibition [6] 0.74% | RAM network inhibition [7] -1.05%

C=CCNc1nc2c(c(=O)n(C)c(=O)n2C)n1CC(=C)C
inactive: growth inhibition [1] -1.17% | growth inhibition [2] 2.97% | viability increase [3] -0.38% | viability [4] 91.2% | viability [5] 91.8% | inhibition [6] -0.15% | RAM network inhibition [7] 1.58%

O=C(NCCCN1CCOCC1)c1cc(-c2ccc3c(c2)OCO3)nc2ccccc12
inactive: growth inhibition [1] -19.7% | growth inhibition [2] -7.51% | viability increase [3] -3.78% | viability [4] 92.8% | viability [5] 89.3% | inhibition [6] 1.26% | RAM network inhibition [7] 7.64%

CCOC(=O)c1ccc(N2CSC3=C(C#N)C(c4cccs4)CC(=O)N3C2)cc1 (configuration not stated)
inactive: growth inhibition [1] 6.68% | growth inhibition [2] 28.2% | viability increase [3] -1.48% | viability [4] 103% | viability [5] 85.3% | inhibition [6] 1.52% | RAM network inhibition [7] 2.37%

COc1ccccc1N1CCN(C(=O)CCc2ccc(S(=O)(=O)NC(C)C)cc2)CC1
inactive: growth inhibition [1] -12.7% | growth inhibition [2] -19.8% | viability increase [3] -2.97% | viability [4] 97.6% | viability [5] 102% | inhibition [6] 0.85% | RAM network inhibition [7] 4.61%

O=S(=O)(NCCSc1nc2ccccc2o1)c1ccccc1
inactive: growth inhibition [1] -8% | growth inhibition [2] -2.81% | viability increase [3] -1.25% | viability [4] 94.4% | viability [5] 89% | inhibition [6] -0.55% | RAM network inhibition [7] 6.51%

Cc1cc(C)cc(NC(=O)CSc2nc3c(c(=O)n2C)SC(C)C3)c1 (configuration not stated)
inactive: growth inhibition [1] -2.6% | growth inhibition [2] 2.95% | viability increase [3] -2.79% | viability [4] 89.3% | viability [5] 92% | inhibition [6] 2.04% | RAM network inhibition [7] 6.37%

CCOC(=O)/C=C/S(=O)(=O)c1ccc(NC(C)=O)cc1
inactive: growth inhibition [1] -24.4% | growth inhibition [2] -13.2% | viability increase [3] -7.51% | viability [4] 82.4% | viability [5] 93.5% | inhibition [6] 0.03% | RAM network inhibition [7] 5.29%

O=C(O)c1cc(Cl)c(Cl)cc1C(=O)N1CCOCC1
inactive: growth inhibition [1] -26.1% | growth inhibition [2] -13.7% | viability increase [3] -0.17% | viability [4] 94% | viability [5] 89.5% | inhibition [6] 1.38% | RAM network inhibition [7] 1.67%

COc1cc(OC)cc(-c2nc(-c3ccc(Br)cc3)no2)c1
inactive: growth inhibition [1] -13.6% | growth inhibition [2] -13.2% | viability increase [3] 1.86% | viability [4] 94% | viability [5] 89.2% | inhibition [6] 3.5% | RAM network inhibition [7] 8.01%

CC(=O)c1sc(NC(=O)c2ccco2)nc1-c1ccccc1
inactive: growth inhibition [1] -6.58% | growth inhibition [2] 6.05% | viability increase [3] -1.39% | viability [4] 103% | viability [5] 87.7% | inhibition [6] 1.87% | RAM network inhibition [7] 1.69%

CN(C)S(=O)(=O)c1ccc2c(c1)c(=O)c(C(=O)N1CCN(c3ccccn3)CC1)cn2C
inactive: growth inhibition [1] -5.42% | growth inhibition [2] 5.45% | viability increase [3] 1.06% | viability [4] 97.9% | viability [5] 104% | inhibition [6] 0.415% | RAM network inhibition [7] 4.54%

O=C(Nc1nccs1)c1cc(S(=O)(=O)N2CCOCC2)ccc1Cl
inactive: growth inhibition [1] -0.79% | growth inhibition [2] -2.65% | viability increase [3] -3.96% | viability [4] 97.8% | viability [5] 91% | inhibition [6] 1.35% | RAM network inhibition [7] 4.18%

CCN(CC)C(=O)C1CCCN(C/C=C/c2ccccc2)C1 (configuration not stated)
inactive: growth inhibition [1] -5% | growth inhibition [2] -9.31% | viability increase [3] -0.55% | viability [4] 84.9% | viability [5] 90.9% | inhibition [6] 0.74% | RAM network inhibition [7] -1.53%

Cc1oc(-c2cccs2)nc1CS(=O)CC(=O)NCCc1ccccc1 (configuration not stated)
inactive: growth inhibition [1] 0.14% | growth inhibition [2] 34.7% | viability increase [3] -0.31% | viability [4] 86.1% | viability [5] 97.5% | inhibition [6] 2.6% | RAM network inhibition [7] 7.8%

Cc1ccnc(N2C(=O)c3ccccc3C2Nc2ccccc2Cl)c1 (configuration not stated)
inactive: growth inhibition [1] -15.2% | growth inhibition [2] -17.5% | viability increase [3] 2.73% | viability [4] 84.9% | viability [5] 92.5% | inhibition [6] 1.49% | RAM network inhibition [7] 12.8%

CCOC(=O)Cn1c(CN2CC(C)OC(C)C2)nc2c1c(=O)n(C)c(=O)n2C (configuration not stated)
inactive: growth inhibition [1] 3.12% | growth inhibition [2] 8.5% | viability increase [3] 0.25% | viability [4] 95.2% | viability [5] 95% | inhibition [6] -0.31% | RAM network inhibition [7] -1.12%

CN(CC(=O)NCCC1=CCCCC1)S(=O)(=O)c1ccc2c(c1)c(=O)n(C)c(=O)n2C
inactive: growth inhibition [1] -7.74% | growth inhibition [2] -27.4% | viability increase [3] -1.64% | viability [4] 84.4% | viability [5] 76.8% | inhibition [6] 2.88% | RAM network inhibition [7] 4.5%

CC(=O)NCCOc1c(C)cc(S(N)(=O)=O)cc1C
inactive: growth inhibition [1] 0.295% | growth inhibition [2] -6.93% | viability increase [3] -1.25% | viability [4] 92.4% | viability [5] 90.1% | inhibition [6] 0.43% | RAM network inhibition [7] 1.68%

CCn1c(C2CC(=O)N(c3cc(C)cc(C)c3)C2)nc2ccccc21 (configuration not stated)
inactive: growth inhibition [1] -6.28% | growth inhibition [2] -7% | viability increase [3] -4.36% | viability [4] 87% | viability [5] 85% | inhibition [6] 1.13% | RAM network inhibition [7] 4.85%
